Reference: ChEMBL document CHEMBL1154842, “Synthesis, radiolabeling, and biological evaluation of (R)- and (S)-2-amino-3-[(18)F]fluoro-2-methylpropanoic acid (FAMP) and (R)- and (S)-3-[(18)F]fluoro-2-methyl-2-N-(methylamino)propanoic acid (NMeFAMP) as potential PET radioligands for imaging brain tumors” (J Med Chem, 2010)

Experiments:
[1] = test system: Brain; experiment: Biodistribution in brain of Fischer 344 rat bearing rat 9L cells at 20 uCi, iv after 30 mins; settings: in vivo, 0.5 h
[2] = test system: Spleen; experiment: Biodistribution in spleen of Fischer 344 rat bearing rat 9L cells at 20 uCi, iv after 120 mins; assay type: ADME, organism-based; settings: in vivo, 2 h
In short: (§1)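 Male Fischer 344 rats (200–250 g) carrying intracranial 9L gliosarcoma (5×10^4 cells implanted stereotactically, 10–12 days growth), under ketamine:xylazine anaesthesia. About 20 μCi tracer in 0.5 mL sterile saline given via tail-vein catheter. Groups of 4–5 were killed by intracardiac KCl at 15 (NMeFAMP only), 30, 60 or 120 min. Tissues were weighed and gamma-counted, decay-corrected, and reported as %ID/g, mean ± SD.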

[3] = test system: Bone; experiment: Biodistribution in bone of Fischer 344 rat bearing rat 9L cells at 20 uCi, iv after 60 mins; assay type: ADME, organism-based, Bone element; settings: in vivo, 1 h
In short: as §1

[4] = Ratio of drug level from tumor to brain of Fischer 344 rat bearing rat 9L cells at 20 uCi, iv after 60 mins; settings: in vivo, 1 h
[5] = test system: Kidney; experiment: Biodistribution in kidney of Fischer 344 rat bearing rat 9L cells at 20 uCi, iv after 30 mins; assay type: ADME, organism-based; settings: in vivo, 0.5 h
In short: as §1

[6] = Biodistribution in testis of Fischer 344 rat bearing rat 9L cells at 20 uCi, iv after 30 mins; assay type: ADME, organism-based; settings: in vivo, 0.5 h
In short: as §1

[7] = test system: Kidney; experiment: Biodistribution in kidney of Fischer 344 rat bearing rat 9L cells at 20 uCi, iv after 120 mins; assay type: ADME, organism-based; settings: in vivo, 2 h
In short: as §1

[8] = rat, in vivo, iv, 1 h
[9] = test system: Spleen; experiment: Biodistribution in spleen of Fischer 344 rat bearing rat 9L cells at 20 uCi, iv after 30 mins; assay type: ADME, organism-based; settings: in vivo, 0.5 h
In short: as §1

[10] = test system: Heart; experiment: Biodistribution in heart of Fischer 344 rat bearing rat 9L cells at 20 uCi, iv after 120 mins; assay type: ADME, organism-based; settings: in vivo, 2 h
In short: as §1

[11] = test system: Spleen; experiment: Biodistribution in spleen of Fischer 344 rat bearing rat 9L cells at 20 uCi, iv after 60 mins; assay type: ADME, organism-based; settings: in vivo, 1 h
In short: as §1

[12] = test system: Heart; experiment: Biodistribution in heart of Fischer 344 rat bearing rat 9L cells at 20 uCi, iv after 30 mins; assay type: ADME, organism-based; settings: in vivo, 0.5 h
In short: as §1

[13] = test system: Liver; experiment: Biodistribution in liver of Fischer 344 rat bearing rat 9L cells at 20 uCi, iv after 120 mins; assay type: ADME, organism-based; settings: in vivo, 2 h
In short: as §1

[14] = Ratio of drug level from tumor to brain of Fischer 344 rat bearing rat 9L cells at 20 uCi, iv after 120 mins; assay type: ADME, organism-based; settings: in vivo, 2 h
[15] = test system: Pancreas; experiment: Biodistribution in pancreas of Fischer 344 rat bearing rat 9L cells at 20 uCi, iv after 120 mins; assay type: ADME, organism-based; settings: in vivo, 2 h
In short: as §1

[16] = test system: Liver; experiment: Biodistribution in liver of Fischer 344 rat bearing rat 9L cells at 20 uCi, iv after 30 mins; assay type: ADME, organism-based; settings: in vivo, 0.5 h
In short: as §1

[17] = test system: Lung; experiment: Biodistribution in lung of Fischer 344 rat bearing rat 9L cells at 20 uCi, iv after 60 mins; assay type: ADME, organism-based; settings: in vivo, 1 h
In short: as §1

[18] = test system: Blood; experiment: Biodistribution in blood of Fischer 344 rat bearing rat 9L cells at 20 uCi, iv after 60 mins; assay type: ADME, organism-based; settings: in vivo, 1 h
In short: as §1

[19] = test system: Pancreas; experiment: Biodistribution in pancreas of Fischer 344 rat bearing rat 9L cells at 20 uCi, iv after 30 mins; assay type: ADME, organism-based; settings: in vivo, 0.5 h
In short: as §1

[20] = test system: Blood; experiment: Biodistribution in blood of Fischer 344 rat bearing rat 9L cells at 20 uCi, iv after 30 mins; assay type: ADME, organism-based; settings: in vivo, 0.5 h
In short: as §1

[21] = test system: Bone; experiment: Biodistribution in bone of Fischer 344 rat bearing rat 9L cells at 20 uCi, iv after 30 mins; assay type: ADME, organism-based, Bone element; settings: in vivo, 0.5 h
In short: as §1

[22] = test system: Bone; experiment: Biodistribution in bone of Fischer 344 rat bearing rat 9L cells at 20 uCi, iv after 120 mins; assay type: ADME, organism-based, Bone element; settings: in vivo, 2 h
In short: as §1

[23] = Biodistribution in tumor of Fischer 344 rat bearing rat 9L cells at 20 uCi, iv after 30 mins; settings: in vivo, 0.5 h
[24] = test system: Pancreas; experiment: Biodistribution in pancreas of Fischer 344 rat bearing rat 9L cells at 20 uCi, iv after 60 mins; assay type: ADME, organism-based; settings: in vivo, 1 h
In short: as §1

[25] = Biodistribution in tumor of Fischer 344 rat bearing rat 9L cells at 20 uCi, iv after 30 mins; assay type: ADME, organism-based, Neoplasm; settings: in vivo, 0.5 h
In short: as §1

[26] = test system: Muscle tissue; experiment: Biodistribution in muscle of Fischer 344 rat bearing rat 9L cells at 20 uCi, iv after 120 mins; assay type: ADME, organism-based; settings: in vivo, 2 h
In short: as §1

[27] = rat, in vivo, iv, 1 h; remark: listed apart in the source
[28] = test system: Blood; experiment: Biodistribution in blood of Fischer 344 rat bearing rat 9L cells at 20 uCi, iv after 120 mins; assay type: ADME, organism-based; settings: in vivo, 2 h
In short: as §1

[29] = Biodistribution in testis of Fischer 344 rat bearing rat 9L cells at 20 uCi, iv after 60 mins; assay type: ADME, organism-based; settings: in vivo, 1 h
In short: as §1

[30] = test system: Muscle tissue; experiment: Biodistribution in muscle of Fischer 344 rat bearing rat 9L cells at 20 uCi, iv after 30 mins; assay type: ADME, organism-based; settings: in vivo, 0.5 h
In short: as §1

[31] = test system: Muscle tissue; experiment: Biodistribution in muscle of Fischer 344 rat bearing rat 9L cells at 20 uCi, iv after 60 mins; assay type: ADME, organism-based; settings: in vivo, 1 h
In short: as §1

[32] = test system: Lung; experiment: Biodistribution in lung of Fischer 344 rat bearing rat 9L cells at 20 uCi, iv after 120 mins; assay type: ADME, organism-based; settings: in vivo, 2 h
In short: as §1

[33] = test system: Heart; experiment: Biodistribution in heart of Fischer 344 rat bearing rat 9L cells at 20 uCi, iv after 60 mins; assay type: ADME, organism-based; settings: in vivo, 1 h
In short: as §1

[34] = test system: Lung; experiment: Biodistribution in lung of Fischer 344 rat bearing rat 9L cells at 20 uCi, iv after 30 mins; assay type: ADME, organism-based; settings: in vivo, 0.5 h
In short: as §1

[35] = Biodistribution in testis of Fischer 344 rat bearing rat 9L cells at 20 uCi, iv after 120 mins; assay type: ADME, organism-based; settings: in vivo, 2 h
In short: as §1

[36] = test system: Liver; experiment: Biodistribution in liver of Fischer 344 rat bearing rat 9L cells at 20 uCi, iv after 60 mins; assay type: ADME, organism-based; settings: in vivo, 1 h
In short: as §1

[37] = test system: Kidney; experiment: Biodistribution in kidney of Fischer 344 rat bearing rat 9L cells at 20 uCi, iv after 60 mins; assay type: ADME, organism-based; settings: in vivo, 1 h
In short: as §1

[38] = test system: 9L; experiment: Cellular uptake in rat 9L cells assessed as inhibition of uptake at 5 uCi measured […] by gamma counting in presence of system ASC transport inhibitor ACS relative to control; assay type: ADME, cell-based; parameters: scale not given: the % may be the effect or the level left
In short: (§2)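 9L rat gliosarcoma cells, grown in DMEM with 10% FCS, were trypsinised and washed in HBSS. About 5×10^5 cells were incubated with 5 μCi tracer in amino-acid-free HBSS for 30 min at 37 °C, with or without 10 mM final BCH, MeAIB or ACS (3.3 mM each Ala/Cys/Ser). Cells were washed cold, gamma-counted and decay-corrected. Inhibition is percent of control; triplicates, one-way ANOVA.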

[39] = test system: 9L; experiment: Cellular uptake in rat 9L cells at 5 uCi measured […] by gamma counting in presence of system A transport inhibitor MeAIB; assay type: ADME, cell-based
In short: (§3)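 9L rat gliosarcoma cells (DMEM, 10% FCS, 37 °C, 5% CO2) were trypsinised and washed in HBSS. About 5×10^5 cells took up 5 μCi tracer for 30 min in 0.1 mL amino acid-free HBSS, with inhibitor at 10 mM final (ACS: 3.3 mM each of alanine, cysteine, serine). Cells were spun and rinsed twice with ice-cold HBSS, then gamma counted with decay correction. Triplicates; uptake is % ID per 5×10^5 cells.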

[40] = test system: 9L; experiment: Cellular uptake in rat 9L cells at 5 uCi measured […] by gamma counting; assay type: ADME, cell-based
In short: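 9L rat gliosarcoma cells, grown in DMEM with 10% FCS, were trypsinised and washed in HBSS. About 5×10^5 cells were exposed to 5 μCi tracer in amino-acid-free HBSS for 30 min at 37 °C, 5% CO2, then centrifuged and rinsed twice with ice-cold HBSS. Cells were gamma-counted and decay-corrected, with uptake reported as % of initial dose per 5×10^5 cells ± SD, n=3.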

[41] = test system: 9L; experiment: Cellular uptake in rat 9L cells assessed as inhibition of uptake at 5 uCi measured […] by gamma counting in presence of system L transport inhibitor BCH relative to control; assay type: ADME, cell-based; parameters: scale not given: the % may be the effect or the level left
In short: as §2

[42] = test system: 9L; experiment: Cellular uptake in rat 9L cells assessed as inhibition of uptake at 5 uCi measured […] by gamma counting in presence of system A transport inhibitor MeAIB relative to control; assay type: ADME, cell-based; parameters: scale not given: the % may be the effect or the level left
In short: as §2

[43] = test system: 9L; experiment: Cellular uptake in rat 9L cells at 5 uCi measured […] by gamma counting in presence of system L transport inhibitor BCH; assay type: ADME, cell-based
In short: as §3

[44] = test system: 9L; experiment: Cellular uptake in rat 9L cells at 5 uCi measured per 0.5 million cells by gamma counting in presence of system ASC transport inhibitor ACS

SMILES	Drug uptake [1]	Drug uptake [2]	Drug uptake [3]	Ratio [4]	Drug uptake [5]	Drug uptake [6]	Drug uptake [7]	Drug uptake [8]	Drug uptake [9]	Drug uptake [10]	Drug uptake [11]	Drug uptake [12]	Drug uptake [13]	Ratio [14]	Drug uptake [15]	Drug uptake [16]	Drug uptake [17]	Drug uptake [18]	Drug uptake [19]	Drug uptake [20]	further results
C[C@@](N)(C[18F])C(=O)O.Cl	0.07 % ID/g	0.51 % ID/g	0.3 % ID/g	30.9	8.71 % ID/g	0.19 % ID/g	6.88 % ID/g	0.06 % ID/g	0.73 % ID/g	0.34 % ID/g	0.62 % ID/g	0.43 % ID/g	0.42 % ID/g	27.7	2.79 % ID/g	0.61 % ID/g	0.47 % ID/g	0.4 % ID/g	3.75 % ID/g	0.58 % ID/g	Drug uptake [21]: 0.3 % ID/g; Drug uptake [22]: 0.31 % ID/g; Drug uptake [23]: 1.38 % ID/g; Drug uptake [24]: 3.91 % ID/g; Ratio [25]: 21.1; Drug uptake [26]: 0.36 % ID/g; Drug uptake [27]: 1.82 % ID/g; Drug uptake [28]: 0.32 % ID/g; Drug uptake [29]: 0.16 % ID/g; Drug uptake [30]: 0.47 % ID/g; Drug uptake [31]: 0.37 % ID/g; Drug uptake [32]: 0.36 % ID/g; Drug uptake [33]: 0.41 % ID/g; Drug uptake [34]: 0.67 % ID/g; Drug uptake [35]: 0.17 % ID/g; Drug uptake [36]: 0.54 % ID/g; Drug uptake [37]: 7.62 % ID/g
N[C@]1(C(=O)O)C[C@@H]([18F])C1 [FLUCICLOVINE F18]								0.26 % ID/g													
C[C@](N)(C[18F])C(=O)O.Cl	0.06 % ID/g	0.39 % ID/g	0.36 % ID/g	28.6	3.47 % ID/g	0.15 % ID/g	2.09 % ID/g	0.1 % ID/g	0.72 % ID/g	0.23 % ID/g	0.71 % ID/g	0.32 % ID/g	0.32 % ID/g	27.5	1.17 % ID/g	0.6 % ID/g	0.4 % ID/g	0.25 % ID/g	2.96 % ID/g	0.28 % ID/g	Drug uptake [21]: 0.23 % ID/g; Drug uptake [22]: 0.26 % ID/g; Drug uptake [23]: 2.46 % ID/g; Drug uptake [24]: 2.05 % ID/g; Ratio [25]: 38.2; Drug uptake [26]: 0.36 % ID/g; Drug uptake [27]: 2.82 % ID/g; Drug uptake [28]: 0.16 % ID/g; Drug uptake [29]: 0.17 % ID/g; Drug uptake [30]: 0.32 % ID/g; Drug uptake [31]: 0.52 % ID/g; Drug uptake [32]: 0.23 % ID/g; Drug uptake [33]: 0.34 % ID/g; Drug uptake [34]: 0.37 % ID/g; Drug uptake [35]: 0.16 % ID/g; Drug uptake [36]: 0.65 % ID/g; Drug uptake [37]: 2.96 % ID/g
C[C@](N)(CF)C(=O)O.Cl																					Activity [38]: 87%; Drug uptake [39]: 5.51 %ID; Drug uptake [40]: 13.06 %ID; Activity [41]: 67%; Activity [42]: 58%; Drug uptake [43]: 4.27 %ID; Drug uptake [44]: 1.7 %ID
